Assay outcomes deposited in PubChem by Johns Hopkins Ion Channel Center.
TRPC4 potent = allosteric potentiators of mouse TRPC4 channel; HEK293 TRPC4beta/mu-opioid, DAMGO EC20, Fluo-4 Ca2+ flux; stronger effect = higher value; Q9QUQ5; B-score at 10 µM; 310,000 tested, 0.42% active;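 active = B-score of calcium response area above 5 SD of library B-scores, with initial fluorescence ratio within 5 SD of library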
TRPC4 agonist = activators of mouse TRPC4 channel. Q9QUQ5. HEK293 TRPC4beta/mu-opioid, Fluo4 calcium fluorescence; stronger effect = higher value. B-score at 10 µM. 310,000 tested, 0.49% active. AID 2237;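 active = B-score above 5 SD of library B-scores, and initial fluorescence ratio not above library mean plus 5 SD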;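 also: positive B-score marks a calcium rise read as TRPC4 activation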
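Technique: kinetic Fluo4 calcium fluorescence; Test system: TRPC4beta and mu-opioid receptor HEK293 stable cells; Measure: B-scored integrated calcium fluorescence ratio; Benchmarks: low control buffer alone, high control maximal DAMGO; Schedule: 45 min room-temperature Fluo4 loading, 110 s read.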
TRPC6 inh = inhibitors of mouse TRPC6 channel; HEK293-TRPC6, membrane potential dye, ACh-evoked depolarization; stronger effect = lower value; B-score at 10 µM; 310,000 tested, 1.1% active;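 active = B-score under library mean minus 3 SD, initial fluorescence not abnormally high, positive integrated signal ratio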;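 also: B-score derived from integrated fluorescence ratio over the kinetic read; more negative B-score means stronger inhibition of depolarization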
TRPC4 inh = TRPC4 (mouse) channel inhibition; 300,000 tested, 0.39% active; B-score at 10 µM; HEK293 TRPC4beta/mu-opioid, DAMGO-evoked Fluo4 calcium flux; stronger effect = lower value;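 active = B-score over 3 SD under the library average, no early fluorescence shift, positive overall ratio signal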
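Assay system: HEK293 cells with stable TRPC4beta plus mu-opioid receptor expression. Dosing: single dose. Measured by: Fluo4 Ca2+ flux fluorescence. Also added: DAMGO in two steps, submaximal then maximal. Read-out: B score from integrated Fluo4 fluorescence ratio.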
TRPC6 activator = mouse TRPC6 channel activation. Q61143. HEK293-TRPC6 membrane potential dye fluorescence; stronger effect = higher value. B-score at 10 µM. 310,000 tested, 0.13% active;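 active = B-score of the integrated fluorescence ratio above library mean plus 3 SD, and starting fluorescence ratio within library mean plus 5 SD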;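 also: higher score means more depolarization so channel activation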
Kir21 block = inhibitors of mouse Kir2.1 inward-rectifier potassium channel; P35561; HEK293-Kir2.1, FluxOR thallium flux fluorescence; stronger effect = lower value; B-score at 10 µM; 310,000 tested, 0.85% active; AID 1672;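 active = fluorescence ratio B-score at or below minus 3 SD of library scores, with starting-brightness B-score within 2 SD, cut at about -4.2 in these data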;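 also: channel flux triggered by added potassium and thallium sulfate stimulus; B-score of peak minus minimum fluorescence over baseline after thallium stimulus; more negative B-score means stronger Kir2.1 block with less thallium influx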
Target sequence (P35561 whole entry, looked up): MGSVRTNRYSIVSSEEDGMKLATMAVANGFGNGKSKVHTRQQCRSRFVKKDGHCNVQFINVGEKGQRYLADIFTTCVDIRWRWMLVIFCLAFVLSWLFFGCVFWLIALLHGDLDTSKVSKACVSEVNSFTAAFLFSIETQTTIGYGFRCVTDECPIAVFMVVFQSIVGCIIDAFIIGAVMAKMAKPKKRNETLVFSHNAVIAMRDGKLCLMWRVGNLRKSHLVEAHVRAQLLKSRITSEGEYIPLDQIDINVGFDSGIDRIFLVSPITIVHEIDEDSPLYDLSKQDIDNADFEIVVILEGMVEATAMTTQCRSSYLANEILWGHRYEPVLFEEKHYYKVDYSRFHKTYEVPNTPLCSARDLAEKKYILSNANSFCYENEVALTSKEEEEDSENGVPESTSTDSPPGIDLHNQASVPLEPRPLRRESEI
TRPC4 sel inh 2 = mouse TRPC4 off-target activity of TRPC6 inhibitors, second screen | inhibition, % at 10 µM | 920 tested, 42% active | shares compounds with TRPC6 inh | HEK293 TRPC4/MOR, membrane potential dye fluorescence; channel activated by saturating DAMGO dose;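 active = compounds whose fluorescence signal differed from control wells by over 3 SD, either direction, in both duplicate plates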
TRPC4 spec = selectivity of TRPC6 inhibitors: effect on mouse TRPC4; shares compounds with TRPC6 inh; HEK293 TRPC4/mu-opioid, membrane potential fluorescence; activity change, negative = inhibition, % at 10 µM; 920 tested, 61% active; AID 2777;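 active = rise or fall in signal beyond 3 SD of buffer-only wells in both replicate plates, either sign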;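 also: integrated kinetic ratio of fluorescence range over baseline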
HEK293 MPD ctr 2-1 = parental HEK293 nonspecific activity of TRPC6 inhibitors, second screen | shares compounds with TRPC6 inh | AID 2779 | signal change vs control, % at 10 µM | 920 tested, 31% active | parental HEK293 membrane potential dye fluorescence; maximal acetylcholine challenge after compound addition;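 active = membrane potential signal moving either way by over 3 SD of the maximum-effect control, in both duplicate plates, meaning non-specific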
HEK293 MPD ctr-1 = counter-screen for TRPC6 inhibitors: effect in parental HEK293 cells; shares compounds with TRPC6 inh; parental HEK293 membrane potential dye fluorescence; membrane potential signal change, % at 10 µM; 920 tested, 60% active;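 active = membrane potential signal shifting up or down by more than 3 SD of buffer-only wells, on both duplicate plates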
HEK293 MPD ctr-2 = checks TRPC6 modulator effects in parental HEK293 cells | membrane potential dye fluorescence | shares compounds with TRPC6 inh | membrane potential signal change, % at 10 µM | 2,400 tested, 51% active;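 active = membrane potential signal moves up or down beyond 5 SD from buffer-only wells, on both duplicate plates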
HEK293 MPD ctr 2-2 = second counter-screen for TRPC6 modulators: effect in parental HEK293 cells | membrane potential dye fluorescence; after compound, maximal acetylcholine stimulation | shares compounds with TRPC6 inh | inhibition, % at 10 µM | 2,400 tested, 14% active;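 active = membrane potential signal drops by more than 5 SD from the mean control signal, in both duplicate plates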
TRPC4/MOR mod = tests whether TRPC6 modulators also affect mouse TRPC4. shares compounds with TRPC6 inh. HEK293 TRPC4/mu-opioid, membrane potential fluorescence. percent change from control (negative = decrease, positive = increase), % at 10 µM. 2,400 tested, 69% active. AID 488927;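 active = membrane potential signal moved up or down beyond 5 SD of buffer control wells, in both duplicate plates, actives on both sides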
TRPC4 ctr inh 2 = mouse TRPC4 off-target activity of TRPC6 modulators, second screen; AID 488928; 2,400 tested, 55% active; shares compounds with TRPC6 inh; HEK293 TRPC4/mu-opioid, membrane potential dye fluorescence; stimulated with maximal-effect DAMGO; inhibition, % at 10 µM;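 active = drop in membrane potential signal beyond 5 SD of the control wells in both duplicate plates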;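 also: TRPC4 counter screen for TRPC6 hits run under conditions tuned for TRPC6 not TRPC4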
TRPC6 inh conf = mouse TRPC6 inhibitor confirmation. shares compounds with TRPC6 inh. HEK293-TRPC6, membrane potential dye, ACh-evoked depolarization. inhibition, % at 10 µM. 3,300 tested, 43% active. AID 488960;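 active = fluorescence ratio falls more than 5 SD below the full-stimulation control mean, in both duplicate runs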;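 also: integrated fluorescence ratio of peak minus minimum over baseline after agonist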
TRPC6 act confirm = mouse TRPC6 activator confirmation; shares compounds with TRPC6 inh; HEK293-TRPC6 membrane potential dye fluorescence, FDSS; activation, % at 10 µM; 2,800 tested, 11% active; AID 488961;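 active = ratio signal rise beyond 5 SD above unstimulated control wells' mean, seen in both duplicate runs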
Of the large screens only hits and unclear results are named; the others gave an inactive call (follow-up assays come after a bar, where shown). Only some compounds are listed: those with a hit (about 2.9% of all), similar ones and a draw of the others.

CN(C)c1ccc(/C=N/N(CCC#N)C2=NS(=O)(=O)c3ccccc32)cc1	none
C[N+]1(C)[C@@H]2CC(OC(=O)[C@H](CO)c3ccccc3)C[C@H]1[C@@H]1O[C@@H]12 (some centres undefined)	TRPC6 inh -8.22 | TRPC4 sel inh 2 inactive | TRPC4 spec inactive | HEK293 MPD ctr 2-1 -9.0% | HEK293 MPD ctr-1 inactive | TRPC6 inh conf 93.1% | TRPC6 act confirm inactive
COc1ccc(CNc2ccc(Cl)cc2)cc1Cn1ccnc1	TRPC6 inh -5.19, Kir21 block -4.32 | HEK293 MPD ctr-2 inactive | HEK293 MPD ctr 2-2 inactive | TRPC4/MOR mod inactive | TRPC4 ctr inh 2 56.0% | TRPC6 inh conf inactive | TRPC6 act confirm inactive
Nc1nc(NCCCN2CCOCC2)nc(Nc2cccc(Cl)c2)c1[N+](=O)[O-]	TRPC6 inh -5.6 | HEK293 MPD ctr-2 inactive | HEK293 MPD ctr 2-2 inactive | TRPC4/MOR mod -18% | TRPC4 ctr inh 2 86% | TRPC6 inh conf 52% | TRPC6 act confirm inactive
CCOC(=O)c1c(C)[nH]c(C(=O)COC(=O)c2ccccn2)c1C	none
Cc1cc(N2CCOCC2)nc2ccc(NC(=O)CCC(=O)N3CCN(c4ccccc4F)CC3)cc12	TRPC6 inh -6.6 | HEK293 MPD ctr-2 -67% | HEK293 MPD ctr 2-2 inactive | TRPC4/MOR mod -16% | TRPC4 ctr inh 2 inactive | TRPC6 inh conf inactive | TRPC6 act confirm inactive
CCOC(=O)c1cc(-c2ccccc2)nc2nc(N3CCCCC3)sc12	none
CNCc1c(OCc2ccccc2)ccc2ccccc12	TRPC6 inh -7, TRPC4 inh -6 | TRPC4 sel inh 2 44% | TRPC4 spec 29% | HEK293 MPD ctr 2-1 inactive | HEK293 MPD ctr-1 12% | TRPC6 inh conf inactive
CCNc1ccc2noc3c2c1C(=O)c1ccccc1-3	TRPC6 inh -5.78 | HEK293 MPD ctr-2 231.0% | HEK293 MPD ctr 2-2 108.0% | TRPC4/MOR mod -281.5% | TRPC4 ctr inh 2 144.0% | TRPC6 inh conf 70.5% | TRPC6 act confirm inactive
COc1ccc(Cn2c(N)c(C#N)c3nc4ccccc4nc32)cc1OC	none
CCOc1cc2nc(-c3ccc(OC)c(OC)c3)nc(N3CC(C)OC(C)C3)c2cc1OC (centres undefined)	TRPC6 inh -8.33 | TRPC4 sel inh 2 inactive | TRPC4 spec -20.3% | HEK293 MPD ctr 2-1 inactive | HEK293 MPD ctr-1 inactive | TRPC6 inh conf inactive | TRPC6 act confirm inactive
CCCCCC(=O)Nc1nc(C)c(-c2csc(Nc3cc(Cl)ccc3C)n2)s1	none
COc1ccc(Cn2nnnc2C(c2ccccc2)N2CCN(C3CCCC3)CC2)cc1 (centres undefined)	none
O=[N+]([O-])c1ccc(Oc2ccc(F)cc2)c2ccncc12	TRPC6 inh -5.1 | HEK293 MPD ctr-2 inactive | HEK293 MPD ctr 2-2 inactive | TRPC4/MOR mod inactive | TRPC4 ctr inh 2 inactive | TRPC6 inh conf inactive | TRPC6 act confirm inactive
COc1ccc(C2c3c(ncn(CCCO)c3=N)Oc3ccc4ccccc4c32)cc1 (centres undefined)	none
Cc1ccc(N(CC(=O)NC2CCCCC2)C(=O)CCC(=O)Nc2nccs2)cc1	none
CC(C)(C)NC(=O)Cn1c(=O)oc2cc(S(=O)(=O)N3CCc4ccccc43)ccc21	none
Cn1c2ccccc2c(=O)c2cc(C#CC3(O)CCCCC3)ccc21	none
COc1ccc(-c2nnc(N(C)C(=O)c3cccnc3)s2)cc1	TRPC6 inh -5.2 | HEK293 MPD ctr-2 inactive | HEK293 MPD ctr 2-2 inactive | TRPC4/MOR mod inactive | TRPC4 ctr inh 2 inactive | TRPC6 inh conf inactive | TRPC6 act confirm inactive
Cc1nn(S(=O)(=O)c2ccc(C(C)C)cc2)c(C)c1S(=O)(=O)N1CCOCC1	none
COc1cc(/C=C2/SC(=S)N(Cc3ccccc3)C2=O)cc(Cl)c1O	TRPC4 potent 37, TRPC4 agonist 174, TRPC6 activator 76 | HEK293 MPD ctr-2 active | HEK293 MPD ctr 2-2 inactive | TRPC4/MOR mod 520% | TRPC4 ctr inh 2 inactive | TRPC6 inh conf inactive | TRPC6 act confirm 555%
O=c1[nH]c2ccc(NC(=S)NCCc3ccccc3)cc2[nH]1	none
COc1cc(CNc2ccc(O)cc2)cc(Br)c1OCc1ccccc1	none
Brc1cc2c(cc1CN1CCc3ccccc3C1)OCO2	TRPC6 inh -7.3 | TRPC4 sel inh 2 inactive | TRPC4 spec inactive | HEK293 MPD ctr 2-1 inactive | HEK293 MPD ctr-1 inactive | TRPC6 inh conf inactive | TRPC6 act confirm inactive
CCN(CC(=O)Nc1ccc(OC)cc1)C(=O)c1cc([N+](=O)[O-])ccc1N1CCOCC1	none
COc1ccc(-c2nsc3c(SCc4ccccc4)ncnc23)cc1	none
Cc1ccc2cc(C(c3nnnn3C3CCCC3)N3CCOCC3)c(=O)[nH]c2c1C (centres undefined)	none
O=C(Nc1nc2ccccc2n1CCN1CCCCC1)c1ccc(Cl)cc1	none
C=CCc1cc(Cl)ccc1OCCNCCCOC	none
